Assay results from different studies.
Target: Serine/threonine-protein kinase ULK2 (ULK2, Homo sapiens, UniProt Q8IYT8)
Residues used in one study (Q8IYT8 1-1036): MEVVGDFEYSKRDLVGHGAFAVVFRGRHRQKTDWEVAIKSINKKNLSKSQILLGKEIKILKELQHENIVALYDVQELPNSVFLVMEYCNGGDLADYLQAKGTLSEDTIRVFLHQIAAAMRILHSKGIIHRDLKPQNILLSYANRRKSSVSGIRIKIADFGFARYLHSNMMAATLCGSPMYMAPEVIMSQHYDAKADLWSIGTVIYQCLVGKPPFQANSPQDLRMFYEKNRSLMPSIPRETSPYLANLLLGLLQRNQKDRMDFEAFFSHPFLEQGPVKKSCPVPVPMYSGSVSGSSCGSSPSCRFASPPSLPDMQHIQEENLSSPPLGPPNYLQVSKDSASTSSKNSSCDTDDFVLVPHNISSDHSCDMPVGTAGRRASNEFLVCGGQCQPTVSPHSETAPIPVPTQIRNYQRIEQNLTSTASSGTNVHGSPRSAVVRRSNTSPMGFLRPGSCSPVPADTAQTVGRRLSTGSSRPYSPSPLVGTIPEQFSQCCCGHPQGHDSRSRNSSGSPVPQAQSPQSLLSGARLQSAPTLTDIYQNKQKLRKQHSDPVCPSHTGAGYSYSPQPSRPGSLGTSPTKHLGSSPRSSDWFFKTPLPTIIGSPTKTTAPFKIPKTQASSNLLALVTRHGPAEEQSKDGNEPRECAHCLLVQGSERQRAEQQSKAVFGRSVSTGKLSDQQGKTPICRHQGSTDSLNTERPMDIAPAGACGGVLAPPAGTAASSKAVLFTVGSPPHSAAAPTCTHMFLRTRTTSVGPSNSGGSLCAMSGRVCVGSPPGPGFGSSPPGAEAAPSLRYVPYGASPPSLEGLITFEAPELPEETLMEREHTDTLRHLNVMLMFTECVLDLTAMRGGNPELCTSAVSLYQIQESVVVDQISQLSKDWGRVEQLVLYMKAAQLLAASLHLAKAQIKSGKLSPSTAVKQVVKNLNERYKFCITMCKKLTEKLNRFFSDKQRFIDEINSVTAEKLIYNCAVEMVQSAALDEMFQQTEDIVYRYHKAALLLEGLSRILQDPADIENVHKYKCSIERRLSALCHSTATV

With COc1cc(/C=C/C(=O)CC(=O)/C=C/c2ccc(O)c(OC)c2)ccc1O the activity vs control was 105% (enzyme activity; inhibitor; 1 µM).
O=C1NC(=O)c2cc(Nc3ccc(F)cc3)c(Nc3ccc(F)cc3)cc21 has a remaining signal of 84.7% (cell-free assay; 0.5 µM).
The inhibition of O=C(CSc1nc2nccnc2c(=O)n1CCc1ccccc1)Nc1nccs1 is reported as 2% (enzyme activity; inhibitor; 10 µM).
For FC(F)(F)Oc1cccc(-c2cnc3ccc(-c4ccncc4)nn23)c1, the activity vs control was 110% (enzyme activity; inhibitor; radiometric; 1 µM).
For CCCOc1ccc([C@@H]2[C@@H](C(=O)O)[C@H](c3ccc4c(c3)OCO4)CN2CC(=O)Nc2c(CC)cccc2CC)cc1, the remaining binding was 76% (cell-free assay; competition with immobilised ligand; 1 µM).
For O=C1Nc2ccc(Cl)cc2C1=Cc1cc(Cl)c(O)c(Cl)c1, the remaining signal was 101% (cell-free assay; 0.5 µM).
CCN1CCN(Cc2ccc(NC(=O)c3ccc(C)c(Oc4ccnc5[nH]ccc45)c3)cc2C(F)(F)F)CC1 has an inhibition of -16.6% (target engagement in cells; inhibitor; chemoproteomics; Huh-7; 1 µM).
For CN1CCN(c2cnc3c(C4CCN(C(=O)c5ccc(OC(F)(F)F)cc5N)CC4)ncnc3c2)CC1, the remaining binding was 100% (cell-free assay; competition with immobilised ligand; 1 µM).
Cc1ccc(NC(=O)c2ccc(C)c(C(F)(F)F)c2)cc1C#Cc1nn(C2CCC(O)CC2)c2ncnc(N)c12 (stereo not shown) gave a remaining signal of 100% (cell-free assay; 10 µM).
With COc1cc(Nc2cnc(C#N)c(O[C@H](C)CN(C)C)n2)ncc1-c1cnn(C)c1 the remaining activity was 42% (enzyme activity; inhibitor; radiometric; 1 µM).
With N#Cc1ccc(Nc2ccc3[nH]c(=O)[nH]c3c2)c(Cl)c1 the remaining binding was 99% (cell-free assay; competition with immobilised ligand; 1 µM).
The remaining activity of Cc1cnc(NC2CCOCC2)nc1-n1cnc(C(=O)NC(CN)c2cc(F)cc(Cl)c2)c1 (stereo not shown) is reported as 110% (enzyme activity; inhibitor; radiometric; 1 µM).
For COc1cc(Cl)c(C(=O)N[C@@H](CN[C@H]2CC[C@@H](N)CC2)Cc2ccc(C#N)cc2)cc1-c1ccc(CN[C@H](C)c2ccc(C)cc2)o1, the remaining activity was 94% (enzyme activity; inhibitor; 1 µM).
With CS(=O)(=O)CCNCc1ccc(-c2ccc3ncnc(Nc4ccc(OCc5cccc(F)c5)c(Cl)c4)c3c2)o1 the remaining signal was 104% (cell-free assay; 0.5 µM).
C[C@@]1(Cc2ccc(C#N)cc2)C(=O)N(c2cc(Cl)cc(Cl)c2)c2ncc(C(=O)NC3(c4nc(C5CCC5)no4)CC3)n21 gave a remaining binding of 100% (cell-free assay; competition with immobilised ligand; 1 µM).
For CCN(CC)c1ccc(C2=NNC(=O)CC2C)cc1[N+](=O)[O-] (stereo not shown), the remaining activity was 97% (enzyme activity; inhibitor; 10 µM).
With CCCCN(CCCC)C(=O)CN1C[C@@H](c2cc(OC)c3c(c2)OCO3)[C@H](C(=O)O)[C@H]1CC(C)(C)CCC the remaining binding was 89.2% (cell-free assay; competition with immobilised ligand; 1 µM).
C[S+]([O-])c1ccc(-c2nc(-c3ccncc3)c(-c3ccc(F)cc3)[nH]2)cc1 (stereo not shown) gave a remaining signal of 83.5% (cell-free assay; 0.5 µM).
COc1cc(-c2cn(C3CCc4ccccc4N(CC(F)(F)F)C3=O)nn2)ccc1-n1ccc(C)n1 (stereo not shown) has a remaining binding of 88% (cell-free assay; competition with immobilised ligand; 1 µM).
CC(C)(O)[C@H]1CC[C@H](Nc2ccc3ncc(-c4cccc(C(F)(F)F)c4)n3n2)CC1 gave a remaining activity of 97.9% (enzyme activity; inhibitor; 1 µM).
With CN(C(=O)c1ccccc1)c1cc(N(C)c2ccc3c(c2)CCc2ccc(C(=O)NCCN4CCOCC4)cc2C3=O)ccc1F the remaining binding was 100% (cell-free assay; competition with immobilised ligand; 1 µM).
O=C(Nc1cnn(-c2csc(C(=O)NC3COC3)c2)c1)Nc1ccccc1Cl gave a remaining activity of 196% (enzyme activity; inhibitor; 5 µM).
